# Data from ChEMBL document CHEMBL1765073, “Synthesis and structure-activity relationship studies of urea-containing pyrazoles as dual inhibitors of cyclooxygenase-2 and soluble epoxide hydrolase” (J Med Chem, 2011).
# Calls of active or inactive are those of the source. The rule behind the calls is not given here.
# What was measured:
# [1] = biological target: T1, Prostaglandin G/H synthase 1 (Ovis aries) (UniProt P05979); assay: Inhibition of ovine COX-1 at 100 uM after 2 mins by fluorescence assay
# T1 sequence (whole entry): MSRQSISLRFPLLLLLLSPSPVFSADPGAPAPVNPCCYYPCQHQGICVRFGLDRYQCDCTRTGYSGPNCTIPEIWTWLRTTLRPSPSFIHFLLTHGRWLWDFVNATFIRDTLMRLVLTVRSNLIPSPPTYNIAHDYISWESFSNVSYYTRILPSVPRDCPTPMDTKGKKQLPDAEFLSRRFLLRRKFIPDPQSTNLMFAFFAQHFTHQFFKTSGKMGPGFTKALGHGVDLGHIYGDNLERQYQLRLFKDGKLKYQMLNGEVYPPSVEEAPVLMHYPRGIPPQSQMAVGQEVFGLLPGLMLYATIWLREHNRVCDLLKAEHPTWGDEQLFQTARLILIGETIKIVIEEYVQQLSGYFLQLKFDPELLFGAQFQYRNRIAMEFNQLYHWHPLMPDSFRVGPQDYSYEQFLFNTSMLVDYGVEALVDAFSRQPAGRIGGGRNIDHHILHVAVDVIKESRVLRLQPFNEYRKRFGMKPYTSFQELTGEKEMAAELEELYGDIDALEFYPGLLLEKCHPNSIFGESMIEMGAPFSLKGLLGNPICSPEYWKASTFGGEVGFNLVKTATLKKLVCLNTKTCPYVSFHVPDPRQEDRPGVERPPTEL
# Summary of the method: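 Ovine COX-1 was tested in a fluorescent kit assay in 100 mM Tris-HCl, pH 8.0, with heme and ADHP substrate. Inhibitor was added at a final 100 µM, then the reaction was started with arachidonic acid for 2 min at room temperature. Resorufin was read at ex 535/em 590 nm, and % inhibition was taken against a no-inhibitor control.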
# Rattus norvegicus [2] = assay: Antiallodynic activity in Sprague-Dawley rat von Frey hair mechanically-stimulated inflammatory pain model assessed as reversal of LPS-induced decrease in paw withdrawal latency at 10 mg/kg, sc administered 60 mins before LPS challenge
# [3] = biological target: T2, Polyunsaturated fatty acid 5-lipoxygenase (Homo sapiens) (UniProt P09917); assay: Inhibition of human 5-lipoxygenase at 10 uM
# T2 sequence (whole entry): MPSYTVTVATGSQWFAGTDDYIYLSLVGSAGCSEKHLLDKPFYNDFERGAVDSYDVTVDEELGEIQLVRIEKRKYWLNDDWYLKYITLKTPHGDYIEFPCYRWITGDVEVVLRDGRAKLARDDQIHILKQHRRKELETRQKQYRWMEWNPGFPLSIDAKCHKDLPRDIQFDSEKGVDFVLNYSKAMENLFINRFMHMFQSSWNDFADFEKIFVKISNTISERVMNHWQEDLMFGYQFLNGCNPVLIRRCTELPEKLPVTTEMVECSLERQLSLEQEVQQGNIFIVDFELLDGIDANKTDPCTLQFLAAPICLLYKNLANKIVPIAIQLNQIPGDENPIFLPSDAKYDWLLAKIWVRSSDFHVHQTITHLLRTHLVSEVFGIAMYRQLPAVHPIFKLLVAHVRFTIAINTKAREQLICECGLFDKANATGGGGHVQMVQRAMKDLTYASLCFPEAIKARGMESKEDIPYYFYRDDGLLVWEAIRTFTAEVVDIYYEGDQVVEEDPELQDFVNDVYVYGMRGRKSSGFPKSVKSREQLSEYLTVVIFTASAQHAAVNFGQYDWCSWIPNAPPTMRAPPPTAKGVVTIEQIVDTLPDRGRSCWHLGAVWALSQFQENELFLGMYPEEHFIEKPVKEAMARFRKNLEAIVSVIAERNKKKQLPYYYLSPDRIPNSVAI
# [4] = Half life in Sprague-Dawley rat at 1 mg/kg, po; format: ADME, organism-based; set-up: dose 1 mg/kg, route oral; settings: in vivo
# Summary of the method: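 Male Sprague-Dawley rats (8 weeks, 250–300 g, n = 4) were dosed orally at 1 mg/kg in oleic-ester-rich triglyceride with 10% PEG 400. Tail-vein blood (10 µL) was taken at 0–24 h, mixed with water and stored at −80 °C. Drug was quantified by LC/MS/MS, and t1/2 came from non-compartmental analysis of each rat.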
# Rattus norvegicus [5] = assay: Toxicity in Sprague-Dawley rat von Frey hair mechanically-stimulated […] pain model assessed as overt signs of behavioral changes at 10 mg/kg, sc after 9 hrs; format: organism-based; set-up: dose 10 mg/kg, route subcutaneous; settings: in vivo
# Summary of the method: (§1)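 Male Sprague-Dawley rats treated s.c. (10 mg/kg, PEG400 vehicle) in the LPS von Frey study were observed over nine hours on the test day. Animals were checked for behavioral changes and for acute signs such as lacrimation, porphyrin exudation, frozen or hunched posture, gasping or chattering.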
# Rattus norvegicus [6] = assay: Toxicity in Sprague-Dawley rat von Frey hair mechanically-stimulated […] pain model assessed as acute observable symptoms of toxicity at 10 mg/kg, sc after 9 hrs; format: organism-based; set-up: dose 10 mg/kg, route subcutaneous; settings: in vivo; summary of the method: as §1
# U-937 = assay: Cytotoxicity against human U937 cells; format: cell-based
SMILES,inhibition [1],further results
Cc1ccc(-c2cc(CCCNC(=O)Nc3cccc(C(F)(F)F)c3)nn2-c2ccc(S(N)(=O)=O)cc2)cc1,12%,
CC(C)c1cccc(C(C)C)c1NC(=O)NCCCc1cc(-c2ccccc2)n(-c2ccc(S(N)(=O)=O)cc2)n1,6%,
NS(=O)(=O)c1ccc(-n2nc(CCCNC(=O)Nc3ccc(Cl)cc3)cc2-c2ccccc2)cc1,15%,
O=C(NC12CC3CC(CC(C3)C1)C2)N[C@H]1CC[C@H](Oc2ccc(C(=O)O)cc2)CC1,25%,Activity (Rattus norvegicus [2]): Active
NS(=O)(=O)c1ccc(-n2nc(NC(=O)Nc3cccc(C(F)(F)F)c3)cc2-c2ccccc2)cc1,34%,
Cc1ccc(-c2cc(C(F)(F)F)nn2-c2ccc(S(N)(=O)=O)cc2)cc1,,inhibition [3]: 80%; Activity (Rattus norvegicus [2]): Active
CC(C)(C)c1cc(CNC(=O)Nc2cccc(C(F)(F)F)c2)nn1-c1ccc(S(C)(=O)=O)cc1,2%,
NS(=O)(=O)c1ccc(-n2nc(CCCNC(=O)NC3CCCCCC3)cc2-c2ccccc2)cc1,10%,
NS(=O)(=O)c1ccc(-n2nc(CCCNC(=O)Nc3ccc(OC(F)(F)F)cc3)cc2-c2ccccc2)cc1,14%,half-life [4]: 12 h
NS(=O)(=O)c1ccc(-n2nc(CCCNC(=O)NC34CC5CC(CC(C5)C3)C4)cc2-c2ccccc2)cc1,7%,
NS(=O)(=O)c1ccc(-n2nc(CCCNC(=O)Nc3cccc(C(F)(F)F)c3)cc2-c2ccccc2)cc1,27%,
NS(=O)(=O)c1ccc(-n2nc(CCCNC(=O)Nc3ccccc3)cc2-c2ccccc2)cc1,16%,
CS(=O)(=O)c1ccc(-n2nc(CNC(=O)NC3CCCCCC3)cc2-c2ccccc2)cc1,3%,
CS(=O)(=O)c1ccc(-n2nc(CCCNC(=O)Nc3cccc(C(F)(F)F)c3)cc2-c2ccccc2)cc1,6%,
CS(=O)(=O)c1ccc(-n2nc(CNC(=O)NC34CC5CC(CC(C5)C3)C4)cc2-c2ccccc2)cc1,13%,
CS(=O)(=O)c1ccc(-n2nc(CNC(=O)Nc3ccc(C(F)(F)F)cc3)cc2-c2ccccc2)cc1,11%,
NS(=O)(=O)c1ccc(-n2nc(CCNC(=O)Nc3cccc(C(F)(F)F)c3)cc2-c2ccccc2)cc1,22%,
NS(=O)(=O)c1ccc(-n2nc(CNC(=O)Nc3cccc(C(F)(F)F)c3)cc2-c2ccccc2)cc1,17%,
CS(=O)(=O)c1ccc(-n2nc(CNC(=O)Nc3cccc(C(F)(F)F)c3)cc2-c2ccccc2)cc1,8%,
NS(=O)(=O)c1ccc(-n2nc(CCCNC(=O)Nc3ccc(C(F)(F)F)cc3)cc2-c2ccccc2)cc1,23%,inhibition [3]: 83%; Activity (Rattus norvegicus [5]): Non-toxic; Activity (Rattus norvegicus [6]): Non-toxic; Activity (U-937): Non-toxic; Activity (Rattus norvegicus [2]): Active
CS(=O)(=O)c1ccc(-n2nc(CNC(=O)Nc3ccc(OC(F)(F)F)cc3)cc2-c2ccccc2)cc1,10%,
